Experimental findings from ChEMBL document CHEMBL1132552, “Synthesis, characterization, and structure-activity relationships of amidine-substituted (bis)benzylidene-cycloketone olefin isomers as potent and selective factor Xa inhibitors” (J Med Chem, 1999) are described below.

The target of assay [1] is T1, Serine protease 1 (Bos taurus, UniProt P00760).
T1 sequence (P00760 whole entry): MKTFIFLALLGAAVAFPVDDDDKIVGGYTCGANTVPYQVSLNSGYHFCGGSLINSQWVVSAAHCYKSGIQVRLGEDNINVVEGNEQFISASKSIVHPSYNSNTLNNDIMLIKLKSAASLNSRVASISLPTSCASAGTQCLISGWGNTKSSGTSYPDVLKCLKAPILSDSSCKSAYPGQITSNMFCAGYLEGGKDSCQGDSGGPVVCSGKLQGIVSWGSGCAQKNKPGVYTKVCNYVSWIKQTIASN
Put plainly: In vitro inhibition of bovine trypsin(Trp). In outline:
(§1)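 Buffer was 150 mM NaCl, 2.5 mM CaCl₂, 50 mM Tris-HCl pH 7.5, 0.1% PEG 6000. Read in a microplate reader at ~23 °C in the dark across varying inhibitor concentrations. Ki from competitive treatment; duplicate runs.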

Assay [2] deals with Prothrombin (Homo sapiens, UniProt P00734). Put plainly: In vitro inhibition of human thrombin(FIIa). In outline: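 Medium: 150 mM NaCl, 2.5 mM CaCl₂, 50 mM Tris-HCl pH 7.5, 0.1% PEG 6000. Microplate reader readings at room temperature (~23 °C), light excluded, varying inhibitor concentrations. Competitive Ki derived; assays in duplicate.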
Assay [3] addresses Coagulation factor X (Homo sapiens, UniProt P00742). Briefly: In vitro inhibition of human coagulation factor Xa (Xa) in a purified enzyme system. The method, boiled down:
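Buffer: 150 mM NaCl, 2.5 mM CaCl₂, 50 mM Tris-HCl pH 7.5, 0.1% PEG 6000. For very tight binding, enzyme was lowered to 0.1 nM, or data at 0.3 and 1 nM enzyme were fitted to a modified Morrison equation.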

In assay [4] the target is T1, Serine protease 1. Put plainly: In vitro inhibition of bovine trypsin (Trp). In outline:
as §1

The structures appear in SMILES notation. Where only a bound is given, the exact number is not on record here.

Coagulation factor X, sequence (P00742 41-179 limits assumed): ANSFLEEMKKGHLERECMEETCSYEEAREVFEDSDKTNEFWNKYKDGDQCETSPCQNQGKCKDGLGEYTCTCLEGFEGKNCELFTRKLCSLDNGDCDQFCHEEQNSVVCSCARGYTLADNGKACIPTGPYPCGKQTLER
Coagulation factor X, sequence (P00742 235-488 limits assumed): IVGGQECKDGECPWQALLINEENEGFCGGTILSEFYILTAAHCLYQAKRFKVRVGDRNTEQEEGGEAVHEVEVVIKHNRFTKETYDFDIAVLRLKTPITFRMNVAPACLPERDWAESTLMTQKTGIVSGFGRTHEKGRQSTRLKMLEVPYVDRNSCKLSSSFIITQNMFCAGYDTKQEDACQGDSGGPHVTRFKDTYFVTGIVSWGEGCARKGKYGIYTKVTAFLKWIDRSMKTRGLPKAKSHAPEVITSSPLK

`N=C(N)c1ccc(/C=C2/CCC/C(=C\c3ccc(C(=N)N)cc3)C2=O)cc1`: the values for the Ki in assay [1] and in assay [2] were 260 nM and 120 nM, respectively.

As to `N=C(N)c1ccc(/C=C2/CCCCCC/C(=C\c3ccc(C(=N)N)cc3)C2=O)cc1`, the Ki was 340 nM in assay [1] and 320 nM in assay [3].

As to `NC(=O)c1ccc(/C=C2/CCCC/C(=C/c3ccc(C(N)=O)cc3)C2=O)cc1`, the figures for the Ki in assay [1], in assay [3] and in assay [2] were greater than 5000 nM, greater than 5000 nM and 2900 nM, respectively.

Turning to `COC(=O)C1C/C(=C\c2ccc(C(=N)N)cc2)C(=O)/C(=C/c2ccc(C(=N)N)cc2)C1` (stereo not drawn), the figures for the Ki in assay [1], in assay [3] and in assay [2] were 72 nM, greater than 5000 nM and 4400 nM, respectively.

`CN(C)C(=N)c1ccc(/C=C2/CCCC/C(=C\c3ccc(C(=N)N(C)C)cc3)C2=O)cc1`: the Ki in assay [1], in assay [3] and in assay [2] was greater than 5000 nM each time.

As for `CN(C)C(=N)c1ccc(/C=C2/CCCC/C(=C/c3ccc(C(=N)N)cc3)C2=O)cc1`, the inhibition constant Ki in assay [1] was found to be 90 nM.

Consider `N=C(N)c1ccc(/C=C2/CCCCCCC/C(=C\c3ccc(C(=N)N)cc3)C2=O)cc1`, for which the Ki in assay [1] is 2100 nM; in assay [2], 150 nM.

Regarding `C/N=C(/N)c1ccc(/C=C2/CCCC/C(=C\c3ccc(C(=N)N)cc3)C2=O)cc1`, the figures for the Ki in assay [1], in assay [3] and in assay [2] were 155 nM, 500 nM and 360 nM, respectively.

Compound `NC(=O)c1ccc(/C=C2/CCCC/C(=C\c3ccc(C(N)=O)cc3)C2=O)cc1` had a Ki in assay [3] greater than 5000 nM.

In the case of `N=C(N)c1ccc(/C=C2/CCCCC/C(=C\c3ccc(C(=N)N)cc3)C2=O)cc1`, the Ki in assay [1] turned out to be 30 nM; in assay [3], 130 nM.

In the case of `N=C(N)c1ccc(/C=C2\CC(c3ccccc3)C/C(=C\c3ccc(C(=N)N)cc3)C2=O)cc1` (stereo not drawn), the values for the Ki in assay [1], in assay [3] and in assay [2] were 56 nM, 3300 nM and 630 nM, respectively.

As for `N=C(N)c1ccc(/C=C2\CCCC/C(=C\c3ccc(C(N)=O)cc3)C2=O)cc1`, the Ki in assay [1], in assay [3] and in assay [2] was greater than 500 nM in each case.

As to `N=C(N)c1ccc(/C=C2/CC(C(=O)O)C/C(=C/c3ccc(C(=N)N)cc3)C2=O)cc1` (stereo not drawn), the Ki in assay [1] is 430 nM; in assay [3], 6.9 nM; in assay [2], greater than 50000 nM.

Consider `N=C(N)c1ccc(/C=C2\CC/C(=C\c3ccc(C(=N)N)cc3)C2=O)cc1`, for which the Ki in assay [1] was 590 nM; in assay [3] it was 4600 nM; in assay [2] it was 2200 nM.

Consider `COC(=O)C1C/C(=C/c2ccc(C(=N)N)cc2)C(=O)/C(=C/c2ccc(C(=N)N)cc2)C1` (stereo not drawn), for which the values for the Ki in assay [1], in assay [3] and in assay [2] were 224 nM, greater than 500 nM and 600 nM, respectively.

Consider `CCOC(=O)N1C/C(=C/c2ccc(C(=N)N)cc2)C(=O)/C(=C/c2ccc(C(=N)N)cc2)C1`, for which the Ki stood at 61 nM in assay [1], 225 nM in assay [3] and 630 nM in assay [2].

Consider `N=C(N)c1ccc(/C=C2\CC(C(=O)O)C/C(=C\c3ccc(C(=N)N)cc3)C2=O)cc1` (stereo not drawn), for which the inhibition constant Ki in assay [1] turned out to be 880 nM; in assay [3] it was 24400 nM; in assay [2], 21500 nM.

Take `N=C(N)c1ccc(/C=C2\CCCC/C(=C/c3ccc(C(N)=O)cc3)C2=O)cc1`: the values for the Ki in assay [1], in assay [3] and in assay [2] were 500 nM, 1850 nM and 350 nM, respectively.

For the compound `CN(C)C(=N)c1ccc(/C=C2\CCCC/C(=C\c3ccc(C(=N)N)cc3)C2=O)cc1`, the figures for the Ki in assay [1], in assay [3] and in assay [2] were 500 nM, 350 nM and 3700 nM, respectively.

For the compound `C/N=C(\N)c1ccc(/C=C2\CCCC/C(=C\c3ccc(C(=N)N)cc3)C2=O)cc1`, in assay [1], the Ki was 840 nM.

For `C/N=C(\N)c1ccc(/C=C2/CCCC/C(=C/c3ccc(C(=N)N)cc3)C2=O)cc1`, the results for the Ki in assay [1], in assay [3] and in assay [2] were 30 nM, 12 nM and 1600 nM, respectively.

As for `N=C(N)c1ccc(/C=C2/CCCCC/C(=C/c3ccc(C(=N)N)cc3)C2=O)cc1`, the figures for the Ki in assay [1], in assay [3] and in assay [2] were 100 nM, 4.6 nM and 300 nM, respectively.

On to `N=C(N)c1ccc(/C=C2/CCCC/C(=C/c3ccc(C(N)=O)cc3)C2=O)cc1`, for which the results for the Ki in assay [1], in assay [3] and in assay [2] were 690 nM, 50 nM and 110 nM, respectively.

With `CCOC(=O)N1C/C(=C/c2ccc(C(=N)N)cc2)C(=O)/C(=C\c2ccc(C(=N)N)cc2)C1`, the figures for the Ki in assay [1], in assay [3] and in assay [2] were 20 nM, 2.5 nM and 380 nM, respectively.

For `N=C(N)c1ccc(/C=C2\CCCCCC/C(=C\c3ccc(C(=N)N)cc3)C2=O)cc1`, the Ki in assay [1] came to 1500 nM; in assay [3], 390 nM; in assay [2] it was 3700 nM.

`N=C(N)c1ccc(/C=C2/CCCCCCC/C(=C/c3ccc(C(=N)N)cc3)C2=O)cc1` had an inhibition constant (Ki) in assay [1] of 2200 nM.

Turning to `CN(C)C(=N)c1ccc(/C=C2/CCCC/C(=C\c3ccc(C(=N)N)cc3)C2=O)cc1`, the Ki in assay [1] was 15 nM; in assay [3], 52 nM; in assay [2] it was 120 nM.

With `N=C(N)c1ccc(/C=C2/CC(c3ccccc3)C/C(=C\c3ccc(C(=N)N)cc3)C2=O)cc1` (stereo not drawn), the Ki was determined as 160 nM in assay [1], 395 nM in assay [3] and 325 nM in assay [2].

Regarding `CN(C)C(=N)c1ccc(/C=C2/CCCC/C(=C/c3ccc(C(=N)N(C)C)cc3)C2=O)cc1`, the results for the Ki in assay [1], in assay [3] and in assay [2] were greater than 5000 nM, 1600 nM and greater than 5000 nM, respectively.

With `N=C(N)c1ccc(/C=C2/CCC/C(=C/c3ccc(C(=N)N)cc3)C2=O)cc1`, the Ki in assay [1] is 440 nM; in assay [3], 18 nM; in assay [2], 810 nM.

As for `N=C(N)c1ccc(/C=C2\CCCCC/C(=C\c3ccc(C(=N)N)cc3)C2=O)cc1`, the Ki in assay [1] was found to be 310 nM; in assay [3], 1800 nM; in assay [2], 2100 nM.

As to `N=C(N)c1ccc(/C=C2\CCCCCCC/C(=C\c3ccc(C(=N)N)cc3)C2=O)cc1`, the Ki in assay [1] amounted to 3000 nM; in assay [3] it was 960 nM; in assay [2], 730 nM.

Turning to `CCOC(=O)N1C/C(=C\c2ccc(C(=N)N)cc2)C(=O)/C(=C/c2ccc(C(=N)N)cc2)C1`, the Ki in assay [1] is 125 nM; in assay [3], greater than 5000 nM; in assay [2], 3300 nM.

With `N=C(N)c1ccc(/C=C2\CCC/C(=C\c3ccc(C(=N)N)cc3)C2=O)cc1`, the Ki in assay [1] came out at 170 nM.

Regarding `CN(C)C(=N)c1ccc(/C=C2\CCCC/C(=C\c3ccc(C(=N)N(C)C)cc3)C2=O)cc1`, the Ki in assay [4], in assay [3] and in assay [2] was greater than 5000 nM throughout.

As to `N=C(N)c1ccc(/C=C2/CC(c3ccccc3)C/C(=C/c3ccc(C(=N)N)cc3)C2=O)cc1` (stereo not drawn), the Ki in assay [1] turned out to be 100 nM; in assay [3], 5.2 nM; in assay [2] it was 1700 nM.

As for `N=C(N)c1ccc(/C=C2/CC/C(=C\c3ccc(C(=N)N)cc3)C2=O)cc1`, the Ki in assay [1] came out at 730 nM; in assay [3] it was 230 nM; in assay [2] it was 19200 nM.

On to `N=C(N)c1ccc(/C=C2/CCCCCC/C(=C/c3ccc(C(=N)N)cc3)C2=O)cc1`, for which the Ki in assay [1] is 190 nM; in assay [3], 2.8 nM; in assay [2], 290 nM.

In the case of `COC(=O)C1C/C(=C/c2ccc(C(=N)N)cc2)C(=O)/C(=C\c2ccc(C(=N)N)cc2)C1` (stereo not drawn), the Ki in assay [1] worked out at 100 nM; in assay [3], 4.8 nM; in assay [2], 1100 nM.

The Ki is the equilibrium dissociation constant of an inhibitor or competing ligand from its target.
